High-throughput results from PubChem BioAssay.
Most compounds without a hit are left out; they make up all but 1.7% or so of the library.
ZTA DNA inh: counter-screen for EBNA-1 inhibitors: inhibitors of Epstein-Barr virus ZTA; ZTA-DNA binding, fluorescence polarization; inhibition, % at 11 µM; P03206; hit rate 0.15% among 320,000; AID 2234; in the data active = inhibition above about 33%
Target sequence (P03206 whole entry, looked up): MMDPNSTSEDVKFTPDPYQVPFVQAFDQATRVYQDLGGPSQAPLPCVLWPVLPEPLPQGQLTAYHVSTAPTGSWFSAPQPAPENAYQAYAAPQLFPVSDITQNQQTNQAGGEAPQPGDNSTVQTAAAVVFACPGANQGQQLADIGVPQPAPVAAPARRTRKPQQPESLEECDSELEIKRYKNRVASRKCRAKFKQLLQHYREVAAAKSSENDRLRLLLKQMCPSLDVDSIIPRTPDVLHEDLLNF
HCV core dimer: HCV core protein dimerization inhibition. TR-FRET GST/Flag-core106 dimerization, 1536-well. hit rate 0.33% among 300,000. inhibition, % at 5 µM;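 active = inhibition above the mean of all tested compounds plus 3 SD, set per screening campaign, cut at about 45% in these data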
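assay system = GST-tagged and Flag-tagged HCV core protein residues 1-106 | controls = unlabelled core106 and no-GST-core106 wells | incubation = compound-protein-antibody incubation 4 h at 22.5 °C | probe or stimulus = Eu donor and XL665 acceptor anti-tag antibodies | read-out = % inhibition based on acceptor/donor emission ratio | signal = TR-FRET 671 and 617 nm emission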
HCV NS3 hel inh: blocks Hepatitis C virus NS3 helicase unwinding. inhibition, % at 10.9 µM. hit rate 0.56% among 290,000. NS3 helicase DNA unwinding, Cy5 molecular beacon fluorescence. AID 1800;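 active = inhibition above the mean of all tested compounds plus 3 SD, set per campaign, cut at about 35% in these data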;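 note: 0% = DMSO wells and 100% = thioflavine S control wells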
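System: NS3 helicase fragment of HCV / Schedule: 1 h at 25 °C / Control set: DMSO alone as 0% and 110 µM thioflavine S as 100% / Reagent: Cy5/quencher beacon DNA duplex and ATP to start / Technique: Cy5 fluorescence / Replication: singlicate / Evaluation: % inhibition of end-to-start signal ratio versus controls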
EBV gp42 inh: inhibitors of Epstein-Barr virus glycoprotein 42; inhibition, % (tested at 21.74 µM); hit rate 0.42% among 220,000; Q1HVG2; Fluorescence polarization binding assay, mP read-out; in the data active = inhibition above about 50%
Target sequence (Q1HVG2 whole entry, looked up): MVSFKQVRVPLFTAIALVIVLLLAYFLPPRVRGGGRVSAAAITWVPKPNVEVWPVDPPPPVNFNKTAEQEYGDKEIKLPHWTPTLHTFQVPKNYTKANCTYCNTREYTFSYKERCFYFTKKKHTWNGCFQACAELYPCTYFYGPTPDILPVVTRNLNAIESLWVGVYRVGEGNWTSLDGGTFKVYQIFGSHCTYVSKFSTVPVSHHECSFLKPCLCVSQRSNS
MEX-5 binding: C. elegans MEX-5 TCR-2 RNA binding activity; Q9XUB2; MEX-5/FITC-TCR2 RNA binding, fluorescence polarization; active compounds read low; activity score (negative = inhibition of binding), % at 10 µM; hit rate 0.38% among 300,000; AID 1832;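 active = inhibition past about -25% in most replicates, and total fluorescence under double the plate's negative control median, limit read from the data; inconclusive = replicates evenly split on the limit, or fluorescence at least double controls; inactive = too little inhibition in most replicates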;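 note: 0% = DMSO and -100% = 5 µM competing unlabeled TCR2 RNA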
EBNA-1 inh: blocks EBNA-1 binding to DNA. AID 1950. EBNA-1 DNA binding, fluorescence polarization. hit rate 0.34% among 300,000. inhibition, % at 14.8 µM; in the data active = inhibition above about 28%
Zta DNA confirm: EBV ZTA DNA binding inhibition, confirmation | hit rate 30% among 320 | inhibition, % at 11.1 µM | Zta-ZRE DNA binding, fluorescence polarization | shares compounds with ZTA DNA inh;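 active = mean inhibition across triplicate runs above the hit threshold derived for the original primary screen, cut at about 33% in these data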;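 note: 0% = Zta with DMSO and 100% = wells lacking Zta protein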
EBNA1 counter: counter-screen for ZTA inhibitors: EBNA-1 DNA binding inhibition; shares compounds with ZTA DNA inh; fluorescence polarization; inhibition, % at 14.8 µM; 320 tested, under 10 active; call rule not given here
* = called active by the depositor; u = inconclusive; x = not tested or not shown; ! = not active in a repeat.

SMILES	ZTA DNA inh	HCV core dimer	HCV NS3 hel inh	EBV gp42 inh	MEX-5 binding	EBNA-1 inh	Zta DNA confirm	EBNA1 counter
CCCCCCCCCCC[N+](C)(C)CC/C=C1/c2ccccc2Sc2ccc(Cl)cc21	40*	-5	-34	x	12	3	0	-6
Cn1c2c(c(=O)n(C)c1=O)C(C(F)(F)F)(C(F)(F)F)N=C(c1ccccc1Cl)N2	-4	3	-4	-5	x	-6	x	x
Cc1cc(N2C(=O)C(O)=C(C(=O)c3ccco3)C2c2ccc([N+](=O)[O-])cc2)no1 (stereo unspecified)	13	18	5	x	2	0	x	x
Cc1ccc(S(=O)(=O)N2CCOCCOCCOCCOCCOCC2)cc1	0	-10	13	x	1	3	x	x
COc1ccc(S(=O)(=O)/N=C2\C=C(Nc3ccc(O)cc3)C(=O)c3ccccc32)cc1	35*	-22	-17	x	2	-7	31	-10
COc1cccc2c1C(=O)c1c(O)c3c(c(O)c1C2=O)C[C@@](O)(C(=O)CO)C[C@@H]3O[C@H]1C[C@H](N)[C@@H](O)[C@H](C)O1	72*	-23	x	x	u	20	106*	12
C#CCOCCOCCOCCNc1nc(N2CCN(C(=O)CCCCCCCCCCNC(=O)[C@H](CCCCN)n3cc(C)nn3)CC2)nc(N2CCN(C(=O)CCCCCCCCCCNC(=O)[C@@H]([C@H](C)CC)n3cc(CCCCCN)nn3)CC2)n1	70*	12	x	x	x	0	44*	-7
COc1ccc(-n2nnc3c(=O)n(CC(=O)N4CCCc5ccccc54)cnc32)cc1	36*	6	-3	x	0	15	3	-8
COc1cc(/C=C/C(=O)OCC(=O)N2c3ccccc3NC(=O)C2(C)C)cc(OC)c1OC	-1	x	x	x	x	x	x	x
CCN(CC)c1ccc(N2C(=NC(=O)C3CC3)SC3CS(=O)(=O)CC32)cc1 (stereo unspecified)	0	-1	21	x	1	-5	x	x
COC(=O)c1cc(C(=O)OCC(=O)NC(=O)c2ccccc2)cc([N+](=O)[O-])c1	3	1	x	x	-1	4	x	x
CCOc1ccccc1NC(=O)C(c1ccccc1)N1CCN(C(=O)c2ccco2)CC1 (stereo unspecified)	-9	x	x	x	x	x	x	x
O=CC1=C(N2CCOCC2)/C(=C/c2ccc(Cl)cc2)CC1	4	0	8	-10	-3	11	x	x
O=C(Nc1ccc2oc(-c3ccncc3)nc2c1)c1ccc2c(c1)OCO2	50*	3	9	-25	-3	2	76*	10
Cc1cc(C(=O)NCc2ccco2)c2ccccc2n1	-5	4	0	2	1	-10	x	x
CCOC(=O)Cn1cnc2c(cnn2-c2ccc(OC)cc2)c1=O	-2	6	-2	x	-1	5	x	x
C/C(=N\NC(=S)NCCc1ccccc1)c1ccc(C#N)cc1	38*	1	-1	-6	-2	14	5	23
CCCCNC(=O)c1onc(CS(=O)(=O)c2ccccn2)c1C(=O)NCCCC	-15	-7	x	x	x	-5	x	x
Cc1c(C(=O)N(C)Cc2cccc(F)c2)oc2c(Cl)cccc12	-1	-2	1	x	2	9	x	x
O=C(O)c1ccc(N/N=C/C2=C(N3CCOCC3)C(=C\c3ccccc3)/CC2)cc1	69*	10	27	-11	u	14	6	5
CCOC(=O)Cc1csc(NC(=O)CC)n1	8	1	3	-7	-1	5	x	x
CC(=O)Nc1ccc2[nH]c(C)cc(=O)c2c1	87*	5	0	-6	-2	11	2	-5
O=C(O)c1ccc(S(=O)(=O)/N=C2\C=C(Nc3ccccc3F)C(=O)c3ccccc32)cc1	62*	15	13	x	-42*	2	69*	11
Cc1cc(/C=C2\C(=N)N3N=C(c4ccco4)SC3=NC2=O)c(C)n1Cc1ccccc1	7	42	24	-40	-2	-5	x	x
CCCCCCCCCC[N+](C)(C)CC/C=C1/c2ccccc2Sc2ccc(Cl)cc21	34*	2	-18	x	4	8	6	-6
SMILES	ZTA DNA inh	HCV core dimer	HCV NS3 hel inh	EBV gp42 inh	MEX-5 binding	EBNA-1 inh	Zta DNA confirm	EBNA1 counter
C#CCOCCOCCOCCNc1nc(N2CCN(C(=O)C([C@@H](C)CC)n3cc(C(N)CC(C)C)nn3)CC2)nc(N2CCN(C(=O)[C@H](CCC(=O)O)n3cc(C(N)[C@H](C)CC)nn3)CC2)n1 (stereo partly specified)	58*	-13	-27	-15	-1	16	12	-1
Cc1cc(=O)[nH]c2c1cnn2C(C)c1ccccc1 (stereo unspecified)	1	-2	20	x	1	5	x	x
Cc1nc(Nc2cnc(/C=C/c3cc(C(=O)Nc4cccc(C(F)(F)F)c4)ccc3C)cn2)cc(N2CCNCC2)n1	45*	24	-89	x	5	15	25	18
Cc1ccc(C(=O)O)cc1N1C(=O)c2cccc3c([N+](=O)[O-])ccc(c23)C1=O	39*	-15	24	x	-24	9	35*	0
COc1ccc(OC)c(N)c1	37*	-10	-1	-24	-1	20	-13	-9
O=c1[nH]c(/C=C/c2ccc(Cl)cc2Cl)c([N+](=O)[O-])c(=O)[nH]1	55*	40	33	x	-1	16	53*	1
CCOc1ccc(NC(=O)CSc2nccn(-c3ccc4c(c3)OCCO4)c2=O)cc1	47*	5	x	x	-3	4	4	2
Cc1ccc(O)c(CNCCNCc2cc(C)ccc2O)c1	46*	-5	x	x	2	5	9	-8
C#CCOCCOCCOCCNc1nc(N2CCN(C(=O)CCCCCCCCCCNC(=O)[C@@H](CCSC)n3cc(CCO)nn3)CC2)nc(N2CCN(C(=O)CCCCCCCCCCNC(=O)[C@H]([C@@H](C)CC)n3cc(CCCCN=C(N)N)nn3)CC2)n1	121*	-1	x	x	x	10	59*	-4
c1cncc(CNCc2ccco2)c1	x	x	-1	x	-4	x	x	x
CN1CCC(OC(c2ccccc2)c2ccccc2)CC1	60*	7	-13	8	1	7	13	7
CC(=O)N1N=C(c2ccc(NS(=O)(=O)c3ccccc3)cc2)CC1c1ccco1 (stereo unspecified)	-9	x	x	x	x	x	x	x
Cc1ccc(C2C(C(=O)c3ccco3)=C(O)C(=O)N2c2ncccn2)cc1 (stereo unspecified)	16	4	9	-10	2	5	x	x
